In PMC2857698 (Biochemistry, 2010):

Legend:
EH domain of EHD1 = assay: ITC of NPF peptides binding to EHD1 EH; set-up: species or system mouse; details: for Ka / TΔS / ΔG / ΔH / ΔS: 25 mM MOPS pH 7.0, 1 mM CaCl2
In short: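 Mouse EHD1 EH domain (V437–E534) expressed as a GST fusion, purified on glutathione resin and thrombin-cleaved on beads. Protein and peptides were dialysed at 4°C against 25 mM MOPS pH 7.0, 1 mM CaCl2, with KCl varied where applicable. ITC was run at 20°C unless stated (5–25°C), with 50–200 μM protein in the cell and peptide titrant 10-fold higher. Single-site fit gave Ka, n and ΔH; ΔG = −RTlnKa, and TΔS came from ΔG = ΔH − TΔS.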

Eps15 EH2 = assay: ITC of Rsn5-NPF1 with Eps15 EH2; type: binding; details: protein concentration in the ITC cell increased to 0.5 mM

fold higher affinity than Rfp2-NPF2 (EH domain of EHD1; ITC, EHD1 EH): 100 fold | Ka (EH domain of EHD1; ITC, 5.0 °C): 2.03e+06 M⁻¹ | TΔS (EH domain of EHD1; ITC, 5.0 °C): -3.992 kJ/mol | ΔG (EH domain of EHD1; ITC, 5.0 °C): -33.56 kJ/mol | ΔH (EH domain of EHD1; ITC, 5.0 °C): -37.6 kJ/mol | ΔS (EH domain of EHD1; ITC, 5.0 °C): −3.43 cal mol^−1 K^−1 | Ka (EH domain of EHD1; ITC, 10.0 °C): 1.71e+06 M⁻¹ | TΔS (EH domain of EHD1; ITC, 10.0 °C): -6.72 kJ/mol | ΔG (EH domain of EHD1; ITC, 10.0 °C): -33.76 kJ/mol | ΔH (EH domain of EHD1; ITC, 10.0 °C): -40.52 kJ/mol | ΔS (EH domain of EHD1; ITC, 10.0 °C): −5.67 cal mol^−1 K^−1 | Ka (EH domain of EHD1; ITC, 15.0 °C): 1.1e+06 M⁻¹ | TΔS (EH domain of EHD1; ITC, 15.0 °C): -10.32 kJ/mol | ΔG (EH domain of EHD1; ITC, 15.0 °C): -33.3 kJ/mol | ΔH (EH domain of EHD1; ITC, 15.0 °C): -43.681 kJ/mol | ΔS (EH domain of EHD1; ITC, 15.0 °C): −8.56 cal mol^−1 K^−1 | Ka (EH domain of EHD1; ITC, 20.0 °C): 814000 M⁻¹ | TΔS (EH domain of EHD1; ITC, 20.0 °C): -14.23 kJ/mol | ΔG (EH domain of EHD1; ITC, 20.0 °C): -33.14 kJ/mol | ΔH (EH domain of EHD1; ITC, 20.0 °C): -47.405 kJ/mol | ΔS (EH domain of EHD1; ITC, 20.0 °C): −11.6 cal mol^−1 K^−1 | Ka (EH domain of EHD1; ITC, 20 °C, KCl 25.0 mM): 302000 M⁻¹ | TΔS (EH domain of EHD1; ITC, 20 °C, KCl 25.0 mM): -12.88 kJ/mol | ΔH (EH domain of EHD1; ITC, 20 °C, KCl 25.0 mM): -43.597 kJ/mol | ΔS (EH domain of EHD1; ITC, 20 °C, KCl 25.0 mM): −10.5 cal mol^−1 K^−1 | Ka (EH domain of EHD1; ITC, 20 °C, KCl 50.0 mM): 168000 M⁻¹ | TΔS (EH domain of EHD1; ITC, 20 °C, KCl 50.0 mM): -14.23 kJ/mol | ΔG (EH domain of EHD1; ITC, 20 °C, KCl 50.0 mM): -29.3 kJ/mol | ΔH (EH domain of EHD1; ITC, 20 °C, KCl 50.0 mM): -43.597 kJ/mol | ΔS (EH domain of EHD1; ITC, 20 °C, KCl 50.0 mM): −11.6 cal mol^−1 K^−1 | Ka (EH domain of EHD1; ITC, 20 °C, KCl 75.0 mM): 115000 M⁻¹ | TΔS (EH domain of EHD1; ITC, 20 °C, KCl 75.0 mM): -14.84 kJ/mol | ΔG (EH domain of EHD1; ITC, 20 °C, KCl 75.0 mM): -28.38 kJ/mol | ΔH (EH domain of EHD1; ITC, 20 °C, KCl 75.0 mM): -43.263 kJ/mol | ΔS (EH domain of EHD1; ITC, 20 °C, KCl 75.0 mM): −12.1 cal mol^−1 K^−1 | Ka (EH domain of EHD1; ITC, 20 °C, KCl 100.0 mM): 86500 M⁻¹ | TΔS (EH domain of EHD1; ITC, 20 °C, KCl 100.0 mM): -17.79 kJ/mol | ΔG (EH domain of EHD1; ITC, 20 °C, KCl 100.0 mM): -27.68 kJ/mol | ΔH (EH domain of EHD1; ITC, 20 °C, KCl 100.0 mM): -45.522 kJ/mol | ΔS (EH domain of EHD1; ITC, 20 °C, KCl 100.0 mM): −14.5 cal mol^−1 K^−1 | Ka (EH domain of EHD1; ITC, 20 °C, KCl 125.0 mM): 65000 M⁻¹ | TΔS (EH domain of EHD1; ITC, 20 °C, KCl 125.0 mM): -16.93 kJ/mol | ΔG (EH domain of EHD1; ITC, 20 °C, KCl 125.0 mM): -26.99 kJ/mol | ΔH (EH domain of EHD1; ITC, 20 °C, KCl 125.0 mM): -43.932 kJ/mol | ΔS (EH domain of EHD1; ITC, 20 °C, KCl 125.0 mM): −13.8 cal mol^−1 K^−1 | Ka (EH domain of EHD1; ITC, 20 °C, KCl 150.0 mM): 53000 M⁻¹ | TΔS (EH domain of EHD1; ITC, 20 °C, KCl 150.0 mM): -17.42 kJ/mol | ΔG (EH domain of EHD1; ITC, 20 °C, KCl 150.0 mM): -26.49 kJ/mol | ΔH (EH domain of EHD1; ITC, 20 °C, KCl 150.0 mM): -43.932 kJ/mol | ΔS (EH domain of EHD1; ITC, 20 °C, KCl 150.0 mM): −14.2 cal mol^−1 K^−1 | Ka (EH domain of EHD1; ITC, 20 °C, KCl 300.0 mM): 24800 M⁻¹ | TΔS (EH domain of EHD1; ITC, 20 °C, KCl 300.0 mM): -18.28 kJ/mol | ΔG (EH domain of EHD1; ITC, 20 °C, KCl 300.0 mM): -24.64 kJ/mol | ΔH (EH domain of EHD1; ITC, 20 °C, KCl 300.0 mM): -42.928 kJ/mol | ΔS (EH domain of EHD1; ITC, 20 °C, KCl 300.0 mM): −14.9 cal mol^−1 K^−1 | Ka (EH domain of EHD1; ITC, 20 °C, KCl 450.0 mM): 17800 M⁻¹ | TΔS (EH domain of EHD1; ITC, 20 °C, KCl 450.0 mM): -19.75 kJ/mol | ΔG (EH domain of EHD1; ITC, 20 °C, KCl 450.0 mM): -23.83 kJ/mol | ΔH (EH domain of EHD1; ITC, 20 °C, KCl 450.0 mM): -43.639 kJ/mol | ΔS (EH domain of EHD1; ITC, 20 °C, KCl 450.0 mM): −16.1 cal mol^−1 K^−1 | Ka (EH domain of EHD1; ITC, 25.0 °C): 606000 M⁻¹ | TΔS (EH domain of EHD1; ITC, 25.0 °C): -16.97 kJ/mol | ΔG (EH domain of EHD1; ITC, 25.0 °C): -32.97 kJ/mol | ΔH (EH domain of EHD1; ITC, 25.0 °C): -49.957 kJ/mol | ΔS (EH domain of EHD1; ITC, 25.0 °C): −13.6 cal mol^−1 K^−1 | non-electrostatic ΔG (EH domain of EHD1; from (Ka)ne, 20°C): -21.76 kJ/mol | ΔCp (change in heat capacity upon binding) (EH domain of EHD1; from response of ΔH to temperature, 5 to 25°, ITC): −150 cal mol^−1 K^−1
Substance: Ac-GPSLNPFDEED-NH2 [Rsn5-NPF1]
interaction detected by ITC (Eps15 EH2): unable to detect any interaction
